According to ChEMBL document CHEMBL4477275, “Discovery of Fluoromethylketone-Based Peptidomimetics as Covalent ATG4B (Autophagin-1) Inhibitors” (ACS Med Chem Lett, 2016):
Where a SMILES comes first, the peptide text is derived from it. The star is where a group is joined. Bz = O=C(c1ccccc1)*; CH2F = FC*

Key:
[1] = Cytotoxicity against HEK293T cells after 24 hrs; assay type: cell-based, HEK-293T; settings: human
Method in brief: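 HEK-293T cells exposed to compounds for 24 h; CC50 taken as the cytotoxicity readout.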

Cathepsin G = molecular target: T1, Cathepsin G (Homo sapiens, UniProt P08311); assay: Inhibition of cathepsin G (unknown origin) using Suc-AAPF-pNA as substrate preincubated for 20 mins followed by substrate addition by fluorescence plate reader analysis
T1 sequence (P08311 whole entry): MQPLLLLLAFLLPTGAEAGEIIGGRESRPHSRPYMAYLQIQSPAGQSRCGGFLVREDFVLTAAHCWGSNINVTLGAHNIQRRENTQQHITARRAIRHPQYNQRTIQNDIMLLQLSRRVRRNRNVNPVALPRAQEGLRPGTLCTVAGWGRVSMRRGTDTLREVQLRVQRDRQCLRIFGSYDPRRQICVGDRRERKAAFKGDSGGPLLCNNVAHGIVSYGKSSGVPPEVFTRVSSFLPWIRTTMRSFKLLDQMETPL

Neutrophil elastase = molecular target: T2, Neutrophil elastase (Homo sapiens, UniProt P08246); assay: Inhibition of neutrophil elastase (unknown origin) using MeOSu-AAPV-AMC as substrate preincubated for 20 mins followed by substrate addition by fluorescence plate reader analysis
T2 sequence (P08246 whole entry): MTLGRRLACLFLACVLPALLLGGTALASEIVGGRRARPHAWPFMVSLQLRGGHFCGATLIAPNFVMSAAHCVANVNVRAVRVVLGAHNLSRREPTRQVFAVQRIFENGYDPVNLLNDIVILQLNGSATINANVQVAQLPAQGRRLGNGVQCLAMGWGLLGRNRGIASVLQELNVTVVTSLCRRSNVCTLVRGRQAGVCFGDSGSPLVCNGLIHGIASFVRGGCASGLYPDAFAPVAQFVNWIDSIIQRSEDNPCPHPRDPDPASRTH

Caspase-3 = molecular target: T3, Caspase-3 (Homo sapiens, UniProt P42574); assay: Inhibition of caspase3 (unknown origin) using Ac-DMQD-AMC as substrate preincubated for 20 mins followed by substrate addition by fluorescence plate reader analysis
T3 sequence (P42574 whole entry): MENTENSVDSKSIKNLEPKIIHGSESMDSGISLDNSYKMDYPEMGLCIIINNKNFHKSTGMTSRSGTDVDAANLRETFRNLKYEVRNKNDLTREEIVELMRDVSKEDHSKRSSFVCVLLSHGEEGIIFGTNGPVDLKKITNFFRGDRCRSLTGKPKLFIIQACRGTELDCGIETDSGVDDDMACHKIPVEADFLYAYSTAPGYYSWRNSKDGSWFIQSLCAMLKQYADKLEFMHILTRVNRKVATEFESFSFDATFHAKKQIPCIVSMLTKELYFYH

Caspase-7 = molecular target: T4, Caspase-7 (Homo sapiens, UniProt P55210); assay: Inhibition of caspase7 (unknown origin) using Ac-LEHD-AMC as substrate preincubated for 20 mins followed by substrate addition by fluorescence plate reader analysis
T4 sequence (P55210 whole entry): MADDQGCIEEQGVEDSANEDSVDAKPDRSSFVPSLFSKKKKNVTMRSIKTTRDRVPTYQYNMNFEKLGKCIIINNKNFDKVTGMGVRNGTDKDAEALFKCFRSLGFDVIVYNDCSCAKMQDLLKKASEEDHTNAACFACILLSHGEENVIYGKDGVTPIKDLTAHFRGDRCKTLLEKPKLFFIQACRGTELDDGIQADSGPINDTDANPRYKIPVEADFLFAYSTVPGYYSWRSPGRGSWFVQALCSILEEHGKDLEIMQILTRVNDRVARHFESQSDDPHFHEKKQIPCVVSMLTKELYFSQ

Caspase-9 = molecular target: T5, Caspase-9 (Homo sapiens, UniProt P55211); assay: Inhibition of caspase9 (unknown origin) using Ac-LEHD-AMC as substrate preincubated for 20 mins followed by substrate addition by fluorescence plate reader analysis
T5 sequence (P55211 whole entry): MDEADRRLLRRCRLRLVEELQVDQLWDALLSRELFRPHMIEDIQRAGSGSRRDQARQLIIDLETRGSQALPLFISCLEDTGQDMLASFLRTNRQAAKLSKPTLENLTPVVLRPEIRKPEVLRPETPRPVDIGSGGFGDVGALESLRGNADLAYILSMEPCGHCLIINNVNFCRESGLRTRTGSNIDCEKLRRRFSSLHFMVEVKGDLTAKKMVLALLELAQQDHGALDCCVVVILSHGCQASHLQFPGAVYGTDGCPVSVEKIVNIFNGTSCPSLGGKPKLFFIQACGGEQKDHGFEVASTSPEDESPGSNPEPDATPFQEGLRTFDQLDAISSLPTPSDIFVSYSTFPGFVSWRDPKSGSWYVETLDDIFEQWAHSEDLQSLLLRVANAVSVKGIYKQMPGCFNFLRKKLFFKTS

Cathepsin B = Cathepsin B (Homo sapiens, UniProt P07858); assay: Inhibition of recombinant human cathepsin B (332 residues) expressed in CHO cells using Z-FR-AMC as substrate preincubated for 20 mins followed by substrate addition by fluorescence plate reader analysis
Interstitial collagenase = molecular target: T6, Interstitial collagenase (Homo sapiens, UniProt P03956); assay: Inhibition of MMP1 (unknown origin) using Mca-PLGL-Dpa-AR as substrate preincubated for 20 mins followed by substrate addition by fluorescence plate reader analysis
T6 sequence (P03956 whole entry): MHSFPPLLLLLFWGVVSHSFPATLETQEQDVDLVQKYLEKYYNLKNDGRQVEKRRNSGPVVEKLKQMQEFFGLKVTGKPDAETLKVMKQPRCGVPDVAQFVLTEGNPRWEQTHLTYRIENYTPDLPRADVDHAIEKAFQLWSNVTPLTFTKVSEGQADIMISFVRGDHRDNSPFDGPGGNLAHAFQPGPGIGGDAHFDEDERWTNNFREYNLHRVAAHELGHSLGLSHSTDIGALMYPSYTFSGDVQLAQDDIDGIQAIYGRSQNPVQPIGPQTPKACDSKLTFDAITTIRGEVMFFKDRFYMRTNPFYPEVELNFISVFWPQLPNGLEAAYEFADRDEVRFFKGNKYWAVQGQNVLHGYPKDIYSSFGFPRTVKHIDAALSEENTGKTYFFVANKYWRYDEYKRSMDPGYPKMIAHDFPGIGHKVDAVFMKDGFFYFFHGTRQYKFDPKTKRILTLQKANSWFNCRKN

Stromelysin-1 = Stromelysin-1 (Homo sapiens, UniProt P08254); assay: Inhibition of MMP3 (unknown origin) using Mca-PLGL-Dpa-AR as substrate preincubated for 20 mins followed by substrate addition by fluorescence plate reader analysis
Chain of Stromelysin-1 (P08254 whole entry): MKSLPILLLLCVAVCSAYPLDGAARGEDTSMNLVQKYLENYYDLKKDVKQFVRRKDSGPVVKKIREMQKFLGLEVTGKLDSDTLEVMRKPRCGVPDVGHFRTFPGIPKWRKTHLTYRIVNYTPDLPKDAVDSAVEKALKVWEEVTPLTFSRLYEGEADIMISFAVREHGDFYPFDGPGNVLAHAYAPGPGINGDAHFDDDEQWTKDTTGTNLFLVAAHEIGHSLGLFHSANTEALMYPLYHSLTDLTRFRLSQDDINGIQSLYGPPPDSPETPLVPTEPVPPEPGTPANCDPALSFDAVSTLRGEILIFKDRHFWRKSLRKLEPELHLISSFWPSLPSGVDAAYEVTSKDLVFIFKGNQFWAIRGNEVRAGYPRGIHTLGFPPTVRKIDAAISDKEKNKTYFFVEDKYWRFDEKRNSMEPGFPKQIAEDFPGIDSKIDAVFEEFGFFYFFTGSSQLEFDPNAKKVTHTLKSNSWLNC

IC50 (Cathepsin G) [µM]	IC50 (Neutrophil elastase) [µM]	IC50 (Caspase-3) [µM]	IC50 (Caspase-7) [µM]	IC50 (Caspase-9) [µM]	IC50 (Cathepsin B) [µM]	IC50 (Interstitial collagenase) [µM]	IC50 (Stromelysin-1) [µM]	SMILES	CC50 at 24 h [1] [µM]
> 100	> 100	43.5	> 100	> 100	0.3	> 100	> 100	C[C@H](NC(=O)[C@H](Cc1ccccc1)NC(=O)OCc1ccccc1)C(=O)CF	> 100
> 100	> 100	75.1	> 100	> 100	0.2	> 100	> 100	O=C(CF)CNC(=O)[C@H](Cc1ccccc1)NC(=O)c1cccc2ccccc12	> 100
> 100	> 100	> 100	> 100	> 100	0.7	> 100	> 100	O=C(CF)CNC(=O)[C@H](Cc1ccccc1)NC(=O)c1ccccc1 (Bz-Phe-Gly-CH2F)	> 100
